{
  "source": "paper PMC11152975",
  "about": "(International Journal of Pharmaceutics: X, 2024)",
  "key": {"[1]": {"system": "MCF-7 human breast cancer cells", "test": "In vitro cytotoxicity, MTT assay", "type": "cell-based", "details": "read-out: mean IC50", "how_it_was_run": "(§1)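 Cells kept in phenol red-free DMEM with 10% FBS, L-glutamine and antibiotics at 37 °C, 5% CO2, then seeded in 96-well plates. They were exposed to a range of test compound concentrations (free drug in DMSO or micellar formulations) for 24, 48 or 72 h. Next, 0.5 mg/mL MTT for 2 h, absorbance read at 550 nm. Viability expressed as % of untreated control wells.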"}, "[2]": {"system": "MDA-MB-231 human breast cancer cells", "test": "In vitro cytotoxicity, MTT assay", "type": "cell-based", "details": "read-out: mean IC50", "how_it_was_run": "as §1"}, "[3]": {"details": "low solubility and low permeability; cited from earlier work"}, "[4]": {"target": "T1, bovine serum albumin (BSA) (Bos taurus, UniProt P02769)", "T1 sequence (P02769 25-607)": "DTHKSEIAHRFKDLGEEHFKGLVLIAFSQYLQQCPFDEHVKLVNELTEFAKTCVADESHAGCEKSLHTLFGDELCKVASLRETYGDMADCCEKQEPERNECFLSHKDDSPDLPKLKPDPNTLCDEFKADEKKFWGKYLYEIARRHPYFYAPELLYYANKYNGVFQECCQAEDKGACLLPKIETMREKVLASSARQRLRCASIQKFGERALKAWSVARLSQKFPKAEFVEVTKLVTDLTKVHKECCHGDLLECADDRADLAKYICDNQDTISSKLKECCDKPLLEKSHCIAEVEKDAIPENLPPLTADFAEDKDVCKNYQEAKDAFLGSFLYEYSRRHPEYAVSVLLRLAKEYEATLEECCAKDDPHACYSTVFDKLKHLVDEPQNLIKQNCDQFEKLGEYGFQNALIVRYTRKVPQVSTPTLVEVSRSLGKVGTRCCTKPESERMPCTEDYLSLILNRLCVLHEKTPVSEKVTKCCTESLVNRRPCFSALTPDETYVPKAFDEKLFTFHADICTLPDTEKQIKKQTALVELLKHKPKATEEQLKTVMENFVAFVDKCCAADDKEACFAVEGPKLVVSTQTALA", "test": "Protein adsorption to micelles: incubation with BSA, DLS and TEM", "type": "physicochemical", "how_it_was_run": "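Drug-loaded micelles were incubated with 45 mg/mL bovine serum albumin in 0.01 M PBS (pH 7.4) at 37 °C for 8 h, with BSA alone and micelles alone incubated in PBS as controls. Hydrodynamic size and polydispersity were read by DLS (n = 3, mean ± SD). For TEM, samples settled 20 s on carbon-coated grids and were negatively stained with 2% phosphotungstic acid in PBS, pH 7.0.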"}, "[5]": {"target": "T1, bovine serum albumin (BSA)", "details": "ref Liu et al., 2005; cited from earlier work"}},
  "note": "Like-named read-outs stand apart in the source and are kept apart here.",
  "data": [
    {"compound": "CC(=O)O[C@H]1C(=O)[C@@]2(C)[C@H]([C@H](OC(=O)c3ccccc3)[C@]3(O)C[C@H](OC(=O)[C@H](O)[C@@H](NC(=O)c4ccccc4)c4ccccc4)C(C)=C1C3(C)C)[C@]1(OC(C)=O)CO[C@@H]1C[C@@H]2O", "note": "[Free PTX (in DMSO), Paclitaxel]", "values": [
      {"measurement": "IC50", "setting": "[1]; MCF7, 24 h", "result": "> 1000", "unit": "nM"},
      {"measurement": "IC50", "setting": "[1]; MCF7, 48 h", "result": 384, "unit": "nM"},
      {"measurement": "IC50", "setting": "[1]; MCF7, 72 h", "result": 297, "unit": "nM"},
      {"measurement": "IC50", "setting": "[2]; MDA-MB-231, 24 h", "result": 21.6, "unit": "nM"},
      {"measurement": "IC50", "setting": "[2]; MDA-MB-231, 48 h", "result": 10.8, "unit": "nM"},
      {"measurement": "IC50", "setting": "[2]; MDA-MB-231, 72 h", "result": 9.7, "unit": "nM"},
      {"measurement": "biopharmaceutical classification system (BCS) class", "setting": "[3]", "result": "class IV"}
    ]},
    {"compound": "bovine serum albumin [BSA]", "values": [
      {"measurement": "Size (hydrodynamic)", "setting": "[4]; 8-h incubation at 37 °C in 0.01 M PBS pH 7.4, sample alone", "result": "8.2 ± 0.1", "unit": "nm"},
      {"measurement": "Polydispersity", "setting": "[4]; 8-h incubation at 37 °C in PBS, sample alone", "result": "0.236 ± 0.019"},
      {"measurement": "hydrodynamic diameter", "setting": "[5]", "result": "7.9 ± 0.4", "unit": "nm"}
    ]}
  ]
}
